# Experimental data taken from ChEMBL document CHEMBL4257476, “Design, synthesis and biological evaluation of novel 5-hydroxy-2-methyl-4H-pyran-4-one derivatives as antiglioma agents” (Medchemcomm, 2018).
# Columns and labels:
# HT-1080 [1] = assay: Antiproliferative activity against human HT1080 cells by MTT assay; assay type: functional, cell-based
# Summary of the method: (§1)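 MTT viability: cells grown in DMEM with 10% FBS, 2 mM L-glutamine and penicillin/streptomycin at 37 °C, 5% CO2. Seeded 5000/well for 12 h. Compound diluted 1000× from DMSO stock (final DMSO <0.1%). MTT conversion to formazan for 4 h, absorbance at 562 nm. 4 replicate wells per concentration, at least three runs.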
# U-87 MG [2] = assay: Antiproliferative activity against human U87 cells by MTT assay; assay type: functional, cell-based, U-87MG ATCC; summary of the method: as §1
# [3] = target: Isocitrate dehydrogenase [NADP] cytoplasmic (Homo sapiens, UniProt O75874, R132H); assay: Inhibition of His-tagged recombinant human IDH1 R132H mutant expressed in Escherichia coli Rosetta (DE3) preincubated for 30 mins followed by NADPH/alpha-KG addition and measured after 1 hr
# Summary of the method: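 His-tagged mutant human IDH1 expressed from pET28a in E. coli Rosetta (DE3) with 1 mM IPTG, purified on Ni-NTA with imidazole step elution. Enzyme and compound preincubated 30 min at room temperature in 50 mM Tris, 200 mM NaCl, 5 mM β-mercaptoethanol, 2 mM MgSO4, 10% glycerol. MgCl2, NADPH and α-KG then added, 1 h at 37 °C; NADPH consumption read at 340 nm.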
# [4] = test system: Isocitrate dehydrogenase [NADP] cytoplasmic (Homo sapiens), O75874 [R132H]; assay: Inhibition of IDH1 […] cells assessed as decrease in D-2HG levels at 1 uM after 48 hrs by HPLC-MS analysis relative to control; assay type: cell-based
# Summary of the method: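 HT1080 cells (1×10^5/well, 6-well plates) attached overnight in DMEM with 10% dialyzed FBS. Treated 48 h with rising compound concentrations in 2 mL medium. Quantified by SIM at 147 Da from peak area against an authentic D-2HG standard curve.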
# U-87 MG [5] = assay: Antimigratory activity in human U87 cells assessed as migration rate at 1 uM after 12 hrs by scratch assay (reference value: 51.3%); assay type: functional, U-87MG ATCC
# U-87 MG [6] = assay: Antimigratory activity in human U87 cells assessed as migration rate at 1 uM after 24 hrs by scratch assay (reference value: 17.5%); assay type: functional, U-87MG ATCC
# HT-1080 [7] = assay: Antimigratory activity in human HT1080 cells assessed as scratch area at 1 uM after 6 hrs (reference value: 58.7%); assay type: functional
# HT-1080 [8] = assay: Antimigratory activity in human HT1080 cells assessed as scratch area at 1 uM after 12 hrs (reference value: 23.3%); assay type: functional
# U-87 MG [9] = assay: Inhibition of colony formation of human U87 cells after 8 days by Giemsa-Wright staining-based assay; assay type: functional, cell-based; conditions: U-87MG ATCC
# Summary of the method: (§2)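 Colony formation: 200 cells/well in 6-well plates, 2 mL medium, treated 8 days with DMSO control or compound. Cells then washed three times with cold PBS, fixed in 95% cold MeOH for 15 min, and stained with Giemsa-Wright. Colonies counted by eye at least three times.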
# U-87 MG [10] = assay: Inhibition of colony formation of human U87 cells at 0.5 uM after 8 days by Giemsa-Wright staining-based assay relative to control; assay type: functional, U-87MG ATCC; conditions: 192 h; summary of the method: as §2
# U-87 MG [11] = assay: Inhibition of colony formation of human U87 cells at 1 uM after 8 days by Giemsa-Wright staining-based assay relative to control; assay type: functional, U-87MG ATCC; conditions: 192 h; summary of the method: as §2
# HT-1080 [12] = assay: Inhibition of colony formation of human HT1080 cells at 0.5 uM after 8 days by Giemsa-Wright staining-based assay relative to control; assay type: functional; conditions: HT-1080, 192 h; summary of the method: as §2
# HT-1080 [13] = assay: Inhibition of colony formation of human HT1080 cells at 1 uM after 8 days by Giemsa-Wright staining-based assay relative to control; assay type: functional; conditions: HT-1080, 192 h; summary of the method: as §2
# HT-1080 [14] = assay: Antimigratory activity in human HT1080 cells assessed as scratch area at 10 uM after 6 hrs (reference value: 58.7%); assay type: functional
# HT-1080 [15] = assay: Antimigratory activity in human HT1080 cells assessed as scratch area at 10 uM after 12 hrs (reference value: 23.3%); assay type: functional
# Isocitrate dehydrogenase [NADP] cytoplasmic, sequence (O75874 2-414 R132H limits assumed): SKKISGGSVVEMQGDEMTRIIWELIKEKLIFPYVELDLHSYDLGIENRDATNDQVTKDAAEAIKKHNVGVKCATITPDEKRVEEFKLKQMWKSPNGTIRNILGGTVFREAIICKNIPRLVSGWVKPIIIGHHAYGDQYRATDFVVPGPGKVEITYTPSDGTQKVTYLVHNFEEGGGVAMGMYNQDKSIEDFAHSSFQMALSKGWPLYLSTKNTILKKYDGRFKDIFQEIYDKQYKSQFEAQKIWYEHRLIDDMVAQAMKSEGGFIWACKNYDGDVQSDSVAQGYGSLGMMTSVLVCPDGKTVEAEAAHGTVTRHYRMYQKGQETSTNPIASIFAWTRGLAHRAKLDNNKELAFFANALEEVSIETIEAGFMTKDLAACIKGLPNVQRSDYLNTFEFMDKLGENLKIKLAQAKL
# Isocitrate dehydrogenase [NADP] cytoplasmic (Homo sapiens), O75874 [R132H], sequence (O75874 whole entry R132H): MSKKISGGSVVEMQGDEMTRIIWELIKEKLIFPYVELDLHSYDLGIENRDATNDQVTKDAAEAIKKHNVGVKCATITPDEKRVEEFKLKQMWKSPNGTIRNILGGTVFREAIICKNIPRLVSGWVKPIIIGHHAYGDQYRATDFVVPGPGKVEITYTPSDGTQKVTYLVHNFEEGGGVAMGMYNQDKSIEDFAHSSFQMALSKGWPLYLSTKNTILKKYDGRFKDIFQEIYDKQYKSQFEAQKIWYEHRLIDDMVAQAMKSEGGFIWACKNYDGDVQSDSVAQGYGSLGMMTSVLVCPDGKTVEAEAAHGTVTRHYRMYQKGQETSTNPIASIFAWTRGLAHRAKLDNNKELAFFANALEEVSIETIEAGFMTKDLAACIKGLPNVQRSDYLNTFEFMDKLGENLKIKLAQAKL
Structure (SMILES),IC50 (HT-1080 [1]),IC50 (U-87 MG [2]),IC50 [3],further results
COc1ccc(COc2ccc(C(c3oc(C)cc(=O)c3O)c3oc(C)cc(=O)c3O)cc2)cc1,2.6 µM,5.2 µM,32 µM,–
C=CCOc1ccc(C(c2oc(C)cc(=O)c2O)c2oc(C)cc(=O)c2O)cc1,28.3 µM,30.9 µM,> 50 µM,–
Cc1cc(=O)c(O)c(C(c2ccc(OCc3ccc([N+](=O)[O-])cc3)cc2)c2oc(C)cc(=O)c2O)o1,3.06 µM,> 50 µM,> 50 µM,–
CCCOc1ccc(C(c2oc(C)cc(=O)c2O)c2oc(C)cc(=O)c2O)cc1,26.6 µM,29.5 µM,> 50 µM,–
Cc1cc(=O)c(O)c(C(c2ccc(OCc3ccccc3)cc2)c2oc(C)cc(=O)c2O)o1,1.43 µM,4.6 µM,23.1 µM,inhibition [4]: 86.5%; Activity (U-87 MG [5]): 82.8%; Activity (U-87 MG [6]): 69.5%; Activity (HT-1080 [7]): 61%; Activity (HT-1080 [8]): 43.5%; inhibition (U-87 MG [9]): Dose-dependent effect; inhibition at 0.5 µM (U-87 MG [10]): 11.3%; inhibition at 1 µM (U-87 MG [11]): 96.8%; inhibition at 0.5 µM (HT-1080 [12]): 75%; inhibition at 1 µM (HT-1080 [13]): 99.5%
Cc1cc(=O)c(O)c(Cc2ccc(C(F)(F)F)cc2)o1,24.4 µM,> 50 µM,> 50 µM,–
Cc1cc(=O)c(O)c(C(c2ccc(CCc3ccccc3)cc2)c2oc(C)cc(=O)c2O)o1,> 50 µM,27.2 µM,> 50 µM,–
Cc1cc(=O)c(O)c(Cc2ccccc2)o1,> 50 µM,> 50 µM,> 50 µM,–
Cc1cc(=O)c(O)c(Cc2ccc(OCc3ccccc3)cc2)o1,> 50 µM,> 50 µM,> 50 µM,–
Cc1cc(=O)c(O)c(Cc2ccc(Cl)cc2)o1,> 50 µM,> 50 µM,> 50 µM,–
Cc1cc(=O)c(O)c(Cc2ccc(F)cc2)o1,> 50 µM,> 50 µM,> 50 µM,–
Cc1ccccc1C(C(=O)NC1CCCCC1)N(C(=O)Cn1ccnc1C)c1cccc(F)c1 (stereo not given),–,20.1 µM,0.08 µM,inhibition [4]: 86.9%; Activity (U-87 MG [5]): 84%; Activity (U-87 MG [6]): 51%; Activity (HT-1080 [14]): 70%; Activity (HT-1080 [15]): 56%
